# In paper PMC11378895 (Asian Journal of Pharmaceutical Sciences, 2024):
# Where no end group is shown, it is not given here.
# Tests used:
# LRG1 = target: T1, LRG1 (Homo sapiens, UniProt P02750); test: LRG1 degradation in HK-2 cells; format: cell-based; conditions: various concentrations, Western blot (Fig. S9)
# T1 sequence (P02750 36-347): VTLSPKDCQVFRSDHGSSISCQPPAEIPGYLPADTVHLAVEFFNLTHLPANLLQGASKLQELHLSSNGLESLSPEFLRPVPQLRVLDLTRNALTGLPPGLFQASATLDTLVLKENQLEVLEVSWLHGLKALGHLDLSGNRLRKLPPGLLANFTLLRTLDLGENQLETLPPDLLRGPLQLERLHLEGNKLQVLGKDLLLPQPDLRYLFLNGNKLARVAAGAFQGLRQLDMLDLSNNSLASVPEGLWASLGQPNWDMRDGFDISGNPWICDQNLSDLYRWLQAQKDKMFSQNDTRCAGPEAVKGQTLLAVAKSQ
# How it was run: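 HK-2 cells were seeded at 3 × 10^5 cells per well. After adherence, they were serum-starved 6 h, then treated with test compound at varying concentrations for 12 h. Harvested protein went to Western blot, with LRG1 normalised to GAPDH as internal control.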
# HK-2 cells = test: Cellular uptake by flow cytometry and confocal microscopy; format: cell-based, human; conditions: 10 µM, 1-h and 4-h incubation, flow cytometry, n = 3
# How it was run: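 HK-2 cells in DMEM with 10% FBS at 37 °C and 5% CO2, seeded at 3 × 10^5 cells per well. After adherence, they got medium with 10 µM Cy5-labelled test peptide or control peptide, some with TGF-β, for 1 h or 4 h. Flow cytometry quantified uptake (n = 3). For confocal imaging, the same treatment was followed by fixation and Hoechst 33342 nuclear stain.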
Compound,LRG1 degradation by the constituents (control degradation experiments) (LRG1),uptake by HK-2 cells compared with control peptide (HK-2 cells)
"Nc1cccc2c1CN(C1CCC(=O)NC1=O)C2=O (centres unmarked) [lenalidomide, Lenalidomide]",none of these treatments led to LRG1 degradation,–
"ET-Cy5: ET peptide labeled with cyanine dye Cy5 (ESYSAKHRIMLT; also: Cy5 label, position not given here)",–,markedly enhanced than MP-Cy5
